Screens: PubChem, several laboratories
A selection: hits, their analogues and other compounds. The true share with any hit is near 1.9%.
MBD2 inh: blocks human MBD2 binding to methylated DNA | Q9UBB5 | TR-FRET, MBD2 binding to methylated oligonucleotide | inhibition, % at 4.4 µM | 370,000 compounds, 0.31% hits; in the data active means inhibition above about 13%
NSD2 inh: NSD2 (human) methyltransferase inhibition. O96028. NSD2 peptide methylation, AlphaScreen, 120 min. inhibition, % at 12.5 µM. 310,000 compounds, 0.54% hits; in the data active means inhibition above about 50%
Casp6 inh: inhibitors of human caspase-6; 350,000 compounds, 0.53% hits; inhibition, % at 12.5 µM; P55212; AID 686996; purified caspase-6, Z-VEID-R110 cleavage fluorescence;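 active means mean inhibition across replicates at least about 35%, with every replicate also reaching that limit, limit read from the data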;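 further: 0% = median of neutral control wells and 100% = no fluorescence left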
Target sequence (P55212 24-179 limits assumed): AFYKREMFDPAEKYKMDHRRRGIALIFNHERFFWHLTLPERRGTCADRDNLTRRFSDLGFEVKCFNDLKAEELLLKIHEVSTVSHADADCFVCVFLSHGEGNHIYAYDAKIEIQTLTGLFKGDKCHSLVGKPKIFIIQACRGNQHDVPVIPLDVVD
Target sequence (P55212 194-293 limits assumed): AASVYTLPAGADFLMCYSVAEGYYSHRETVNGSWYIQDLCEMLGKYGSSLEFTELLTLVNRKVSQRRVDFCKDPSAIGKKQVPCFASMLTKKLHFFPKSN
LEDGF integ inh: blocks HIV-1 LEDGF/p75-dependent DNA integration; TR-FRET IN-LEDGF/p75 DNA integration, Eu/Cy5; inhibition, % at 3.7 µM; 370,000 compounds, 0.64% hits; AID 743269;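 active means inhibition above the screen-wide mean plus 3 SD, cut at about 13% in these data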;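 further: signal is the Cy5 over europium emission ratio at 671 and 618 nm; 0% = plate median of compound wells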
TDP2 absorb: blocks human TDP2 phosphodiesterase activity; O95551; inhibition, % at 12.8 µM; 370,000 compounds, 0.34% hits; recombinant TDP2, T5PNP hydrolysis, p-nitrophenol absorbance 415 nm;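 active means inhibition above the mean of all tested compounds plus 3 SD, set per campaign, cut at about 25% in these data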;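 further: 0% = DMSO with enzyme and 100% = buffer with substrate but no TDP2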
Target sequence (O95551 whole entry, looked up): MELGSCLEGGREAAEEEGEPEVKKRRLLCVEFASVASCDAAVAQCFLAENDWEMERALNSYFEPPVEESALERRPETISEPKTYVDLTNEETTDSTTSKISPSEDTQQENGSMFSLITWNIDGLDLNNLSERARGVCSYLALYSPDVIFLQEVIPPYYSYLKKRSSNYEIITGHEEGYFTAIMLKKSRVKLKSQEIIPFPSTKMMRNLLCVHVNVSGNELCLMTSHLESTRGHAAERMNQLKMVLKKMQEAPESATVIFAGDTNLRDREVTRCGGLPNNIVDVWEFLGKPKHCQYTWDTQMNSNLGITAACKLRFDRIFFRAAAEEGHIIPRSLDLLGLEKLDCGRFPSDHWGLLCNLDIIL
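System – recombinant human TDP2 · Amount – 120 nM TDP2 per well · Buffer or medium – Mg2+-containing Tris-HCl buffer, pH 7.5 · Reagent – T5PNP substrate, 5 mM · Dosing – 12.8 µM single point, 1% DMSO · Incubation – 2 h at 37 °C · Measured by – epi absorbance · Read-out basis – percent inhibition · Benchmarks – high control without enzyme, low control DMSO plus TDP2 · Repeats – singlicate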
UHRF1 MBD2 ctr: human UHRF1 methylated DNA binding inhibitors. 370,000 compounds, 0.75% hits. UHRF1 binding to methylated oligo, TR-FRET. inhibition, % at 4.4 µM. Q96T88;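 further: UHRF1 SRA domain binding a hemimethylated CpG hairpin DNA probe; 0% = median of test compound wells and 100% = reference inhibitor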
UHRF1 ctr MBD2: inhibits human UHRF1 binding to methylated oligonucleotide, MBD2 counter-screen; shares compounds with MBD2 inh; TR-FRET; inhibition, % at 4.4 µM; 1,000 compounds, 25% hits; AID 720530;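 further: UHRF1 SRA domain binding a labeled hemimethylated CpG hairpin DNA; 0% = vehicle only and 100% = reference inhibitor with vehicle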
MBD2 confirm: confirmation of human MBD2-DBD methylated oligonucleotide binding inhibitors | shares compounds with MBD2 inh | TR-FRET MBD2-DBD binding to methylated oligonucleotide | inhibition, % at 4.4 µM | 1,000 compounds, 26% hits; in the data active means inhibition above about 14%
CASP1 counter: selectivity counter-screen: inhibitors of human caspase-1; activity change, negative = inhibition, % at 35 µM; purified caspase-1, Z-YVAD-R110 cleavage fluorescence; shares compounds with Casp6 inh; 100 tested, under 10 active;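 active means compounds lowering fluorescence whose fitted half-maximal concentration is no more than twice their top tested dose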
* marks the source's active call; other numbers are inactive results; / = no result shown. Unless noted, no stated cut-off is given here; in the data, active means inhibition above about 21%; inactive means the rest.

SMILES | MBD2 inh | NSD2 inh | Casp6 inh | LEDGF integ inh | TDP2 absorb | UHRF1 MBD2 ctr | UHRF1 ctr MBD2 | MBD2 confirm | others
Cc1noc(C)c1S(=O)(=O)Nc1ccc2c(c1)C(=O)N([C@H](C)CO)C[C@H](C)[C@@H](CN(C)C(=O)Nc1ccc(F)cc1)OCCCC[C@@H](C)O2 | / | / | 6 | / | / | / | / | /
CCN(CC)S(=O)(=O)c1ccc(N2CCOCC2)c(NC(=O)c2nn(C)c(=O)c3ccccc23)c1 | 14* | -2 | 1 | -7 | 5 | 0 | 7 | 5
CCN(Cc1ccccc1)S(=O)(=O)c1c(C)[nH]c(C)c1C(=O)N1CCCCC1 | 14* | 1 | 3 | -1 | 6 | 0 | 2 | 5
O=C(NCC1CCCO1)c1ccc(Cl)c(S(=O)(=O)N2CCOCC2)c1 (configuration not stated) | -6 | -1 | -1 | 0 | 11 | 0 | / | /
Cc1c(C(=O)Nc2cccc(F)c2)cnn1-c1ccccc1 | 13* | -3 | -3 | -1 | -15 | 0 | 7 | 4
CC(=O)Nc1ccc(S(=O)(=O)CC(=O)CS(=O)(=O)c2ccc(NC(C)=O)cc2)cc1 | 14* | 0 | 18 | -2 | 8 | 1 | 5 | -1
Cc1cc(C)n(C(=O)/C(C#N)=C/N(C)C)n1 | 39* | -1 | 1 | 2 | 5 | 5 | 4 | 5
O=C(/C=C/c1ccc(O)cc1)c1ccccc1 | 0 | 25 | 4 | 6 | 10 | -2 | / | /
Cc1cccc(CN2CCN(C3CN(Cc4cn(Cc5cccc(C(F)(F)F)c5)nn4)S(=O)(=O)C3)CC2)c1 (configuration not stated) | 14* | / | 3 | 3 | 8 | 18 | 7 | 11
Cc1ccc(CN2C(=O)C3CCCN3c3ncccc32)cc1 (configuration not stated) | 52* | -3 | 1 | -2 | -7 | -2 | 5 | 3
O=C(O)CCc1ccc(-c2ccccc2)n1Cc1ccco1 | 7 | 0 | / | 18* | 4 | 15 | / | /
C[C@@H]1CN([C@@H](C)CO)C(=O)c2cc(NS(=O)(=O)c3ccccc3)ccc2O[C@H]1CN(C)Cc1ccc2c(c1)OCO2 | / | / | 0 | / | / | / | / | /
CN(C(=O)C=Cc1ccccc1)c1ccccc1 | 24* | 1 | 1 | -1 | 3 | 2 | 5 | 1
C[C@@H](NC(=O)C[C@@H]1CC[C@@H](NC(=O)CN2CCOCC2)[C@@H](CO)O1)c1ccccc1 | / | / | 63* | / | / | / | / | /
O=C(CSc1nnc(-c2ccncc2)o1)NC1CCCCC1 | 5 | 1 | -5 | -4 | 4 | 4 | / | /
C[C@@H]1CN([C@@H](C)CO)C(=O)c2cc(NC(=O)Nc3cccc4ccccc34)ccc2O[C@@H]1CN(C)S(=O)(=O)c1ccccc1 | / | / | -1 | / | / | / | / | /
COCCN(C(=O)COC(=O)c1cc2c(s1)CCC2)c1c(N)n(Cc2ccccc2)c(=O)[nH]c1=O | 65* | 72* | 80* | 54* | 4 | 96* | 100* | 91* | CASP1 counter=-1
O=C(NC(=S)Nc1cccc(S(=O)(=O)NC2=NCCC2)c1)c1cc(-c2ccco2)nc2ccccc12 | 2 | 1 | 6 | 8 | -2 | 4 | / | /
Cc1noc(C)c1S(=O)(=O)N(C)C[C@@H]1OCCCC[C@@H](C)Oc2ccc(NC(=O)NC3CCCCC3)cc2C(=O)N([C@@H](C)CO)C[C@H]1C | / | / | 0 | / | / | / | / | /
Cc1ccc(NC(=O)CSc2nc3[nH]c(=O)cc(O)c3s2)c(Br)c1 | 64* | -11 | -5 | 7 | -5 | -1 | 6 | 2
O=C(Nc1cccnc1)C1(c2ccccc2)CCCC1 | 16* | 8 | / | 3 | 8 | 23* | 6 | 2
CN1c2ccc(-c3ccc(F)cc3)cc2[C@@H]2[C@@H](CCN2C(=O)Nc2cc(F)ccc2F)[C@@H]1CO | / | / | 0 | / | / | / | / | /
O=C(O)c1ccccc1C(=O)Nc1ccc(S(=O)(=O)Nc2nccs2)cc1 | 19* | / | 12 | -3 | -6 | 17 | 9 | 2
C[C@H]1CCCCO[C@@H](CN(C)S(=O)(=O)c2cccs2)[C@@H](C)CN([C@@H](C)CO)C(=O)c2cc(NC(=O)Nc3ccc(F)cc3)ccc2O1 | / | / | 3 | / | / | / | / | /
C[C@H]1CN([C@@H](C)CO)S(=O)(=O)c2ccc(-c3cccc(F)c3)cc2O[C@H]1CN(C)C | / | / | 3 | / | / | / | / | /
SMILES | MBD2 inh | NSD2 inh | Casp6 inh | LEDGF integ inh | TDP2 absorb | UHRF1 MBD2 ctr | UHRF1 ctr MBD2 | MBD2 confirm | others
C/C(=N\NC(=O)c1ccccc1O)c1cccc(NC(=O)c2ccccc2)c1 | -2 | / | 5 | -2 | 1 | -3 | / | /
COc1cc(C2Nc3ccc4ncccc4c3C3=C2C(=O)CCC3)cc(OC)c1OC (configuration not stated) | -5 | 8 | 2 | 2 | -3 | -1 | / | /
CCC(C)[C@H](NC(=O)NC1CCN(Cc2ccccc2)CC1)C(=O)OC (some centres not stated) | 15* | 0 | / | 2 | 1 | -1 | 8 | 8
CO[C@H]1CN(C)C(=O)c2ccc(NC(=O)C3CCOCC3)cc2OC[C@H](C)N(Cc2nccs2)C[C@@H]1C | / | / | 0 | / | / | / | / | /
COc1ccc(-c2sc3ccccc3c2/C=C/c2ccc(N)cc2)cc1 | -1 | / | -3 | -4 | 4 | -1 | / | /
CN1C(=O)c2cc(NC(=O)c3ccc(C(F)(F)F)cc3)ccc2OC[C@@H]2O[C@H](CC(=O)O)CC[C@H]21 | / | / | 2 | / | / | / | / | /
FC(F)(F)c1ccccc1Cc1c(-c2ccco2)nc2c3ccccc3ccn12 | 13* | / | 1 | 1 | -6 | 21 | 14 | 8
CCCCNC(=O)Cn1c(-c2ccc(OC)cc2)noc1=O | 14* | -4 | / | -4 | 2 | 13 | -1 | 2
Cc1ccc2nc(C)cc(C(=O)NC3CCCCCC3)c2c1 | -1 | 1 | -1 | 0 | -3 | 0 | / | /
O=C(CCN1C(=O)/C(=C\C=C\c2ccccc2)SC1=S)Nc1cccc(C(=O)O)c1 | 4 | 13 | 9 | 1 | 14 | -2 | / | /
O=C(CSc1nnc(Nc2ccccc2)s1)Nc1ccc(S(=O)(=O)N2CCOCC2)cc1 | -3 | -1 | / | 4 | 1 | -1 | / | /
COc1ccc(Oc2c(C)oc3c(CN(C)C)c(O)ccc3c2=O)cc1 | 0 | -4 | / | -4 | -5 | -3 | / | /
COc1cccc(NC(=O)CN(C)C(=O)c2cc3c(s2)CCC3)c1 | 27* | 3 | 15 | 9 | -8 | 55* | 30* | 26*
COc1ccccc1S(=O)(=O)N1CC[C@@H]2[C@@H](CO)Nc3ccc(-c4ccc(F)cc4)cc3[C@@H]21 | / | / | -2 | / | / | / | / | /
O=C(NCCc1c[nH]c2ccccc12)c1ccc(Br)o1 | 16* | -4 | 2 | 1 | 5 | 21* | 8 | 5
